ChEMBL document CHEMBL3400098, “Aza follow-ups to BI 207524, a thumb pocket 1 HCV NS5B polymerase inhibitor. Part 1: Mitigating the genotoxic liability of an aniline metabolite” (Bioorg Med Chem Lett, 2015)

Tests used:
[1] = system: Hepatitis C virus; experiment: Antiviral activity against Hepatitis C virus genotype 1b infected in human Huh cells assessed as inhibition of viral replication by luciferase reporter assay; assay type: functional, cell-based, Hepacivirus hominis
Summary of the method: (§1)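 HCV replicon EC50 determined in duplicate, using either a GT1b luciferase reporter read-out or RT-PCR quantification of replicon RNA.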

[2] = Half life in dog liver microsomes at 2 uM; assay type: ADME, Canis lupus familiaris
Summary of the method: (§2)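 Stability in liver microsomes with 2 µM initial compound concentration; half-life recorded.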

[3] = Cmax in rat at 5 mg/kg, po and 2 mg/kg, iv; assay type: ADME, organism-based; conditions: in vivo
Summary of the method: (§3)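 Animals fasted overnight. Oral dose given as a suspension in 0.5% methylcellulose, 0.3% Tween-80 and 1% NMP. IV bolus of 2 mg/kg given in 70% PEG-400:30% water. N = 3 per dose and per route. Plasma kept on ice, spun at 4 °C and stored at about −20 °C. Calibration standards prepared in blank plasma, LOQ 7 ng/mL. Non-compartmental analysis.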

[4] = Cmax in dog at 5 mg/kg, po and 2 mg/kg, iv; assay type: ADME, organism-based, Canis lupus familiaris; conditions: in vivo; summary of the method: as §3
[5] = AUC in rat at 5 mg/kg, po and 2 mg/kg, iv; assay type: ADME, organism-based; conditions: plasma; summary of the method: as §3
[6] = AUC in dog at 5 mg/kg, po and 2 mg/kg, iv; assay type: ADME, organism-based, Canis lupus familiaris; conditions: plasma; summary of the method: as §3
[7] = Half life in rat at 5 mg/kg, po and 2 mg/kg, iv; assay type: ADME, organism-based; conditions: in vivo; summary of the method: as §3
[8] = Half life in dog at 5 mg/kg, po and 2 mg/kg, iv; assay type: ADME, organism-based, Canis lupus familiaris; conditions: in vivo; summary of the method: as §3
[9] = Volume of distribution at steady state in rat at 5 mg/kg, po and 2 mg/kg, iv; assay type: ADME, organism-based; conditions: in vivo, read-out: Vdss; summary of the method: as §3
[10] = Volume of distribution at steady state in dog at 5 mg/kg, po and 2 mg/kg, iv; assay type: ADME, organism-based, Canis lupus familiaris; conditions: in vivo, read-out: Vdss; summary of the method: as §3
[11] = Clearance in rat at 2 mg/kg, iv; assay type: ADME, organism-based; set-up: dose 2 mg/kg, route intravenous; conditions: in vivo; summary of the method: as §3
[12] = Bioavailability in rat at 5 mg/kg, po and 2 mg/kg, iv; assay type: ADME, organism-based; conditions: in vivo; summary of the method: as §3
[13] = Clearance in dog at 2 mg/kg, iv; assay type: ADME, organism-based, Canis lupus familiaris; set-up: dose 2 mg/kg, route intravenous; conditions: in vivo; summary of the method: as §3
[14] = Bioavailability in dog at 5 mg/kg, po and 2 mg/kg, iv; assay type: ADME, organism-based, Canis lupus familiaris; conditions: in vivo; summary of the method: as §3
[15] = Permeability coefficient, Kp for ratio of drug uptake in liver to plasma in rat; assay type: ADME
[16] = Inhibition of Hepatitis C virus genotype 1b C-terminal truncated NS5B RNA dependent RNA polymerase delta21 expressed in Escherichia coli by scintillation proximity assay; set-up: species or system Hepatitis C virus subtype 1b
Summary of the method: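 Biochemical polymerase inhibition using a C-terminally truncated GT1b NS5BΔ21 construct. Values are the mean of duplicate measurements (n ≥ 2).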

[17] = Cytotoxicity against human HuH7 cells assessed as reduction in cell viability by MTT assay; assay type: cell-based; conditions: Huh-7 cells, read-out: TC50 (the source's name)
Summary of the method: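 Cytotoxicity (TC50) measured by MTT read-out in the Huh-7 cell line.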

[18] = system: Hepatitis C virus; experiment: Antiviral activity against Hepatitis C virus genotype 1b infected in human Huh cells assessed as inhibition of viral replication by RT-PCR-based replicon assay; assay type: functional, cell-based, Hepacivirus hominis; summary of the method: as §1
[19] = system: Hepatitis C virus; experiment: Antiviral activity against Hepatitis C virus genotype 1a infected in human Huh cells assessed as inhibition of viral replication by RT-PCR-based replicon assay; assay type: functional, cell-based, Hepacivirus hominis; conditions: subtype 1a; summary of the method: as §1
[20] = Half life in rat liver microsomes at 2 uM; assay type: ADME; summary of the method: as §2
[21] = Cmax in rat at 5 mg/kg, po; assay type: ADME, organism-based; set-up: dose 5 mg/kg, route oral; conditions: in vivo
Summary of the method: (§4)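 Rats fasted overnight, then given a single compound orally at 5 mg/kg in 0.5% methylcellulose, 0.3% Tween-80 and 1% NMP. Plasma Cmax measured. Liver/plasma concentration ratio taken at 8 h for single-compound dosing.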

[22] = Ratio of drug up take in liver to plasma of rat at 5 mg/kg, po measured at 8 hrs post dose; assay type: ADME, organism-based; set-up: dose 5 mg/kg, route oral; summary of the method: as §4
[23] = Lipophilicity, log D of the compound at pH 7.4; assay type: physicochemical; conditions: buffer
[24] = Clearance in rhesus monkey at 2 mg/kg, iv; conditions: in vivo
[25] = system: Macaca mulatta; experiment: AUC in rhesus monkey at 5 mg/kg, po and 2 mg/kg, iv; conditions: plasma
[26] = Half life in rhesus monkey liver microsomes at 2 uM
[27] = system: Macaca mulatta; experiment: Cmax in rhesus monkey at 5 mg/kg, po and 2 mg/kg, iv; conditions: in vivo
[28] = system: Macaca mulatta; experiment: Half life in rhesus monkey at 5 mg/kg, po and 2 mg/kg, iv; conditions: in vivo
[29] = system: Macaca mulatta; experiment: Bioavailability in rhesus monkey at 5 mg/kg, po and 2 mg/kg, iv; conditions: in vivo
[30] = system: Macaca mulatta; experiment: Volume of distribution at steady state in rhesus monkey at 5 mg/kg, po and 2 mg/kg, iv; conditions: in vivo, read-out: Vdss
[31] = Half life in human liver microsomes at 2 uM; assay type: ADME; summary of the method: as §2
[32] = Permeability from apical to basolateral side of human Caco2 cells; assay type: ADME, cell-based; conditions: Caco-2, read-out: permeability
Summary of the method: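 Caco-2 permeability measured in the apical-to-basolateral direction, reported in cm/s.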

[33] = Plasma concentration in rat at 4 mg/kg, po as cassette dosing measured at 1 hr post dose; assay type: ADME, organism-based; set-up: dose 4 mg/kg, route oral
Summary of the method: (§5)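 Cassette dosing: a mixture of 4 compounds, each at 4 mg/kg, given orally to 2 fasted rats in 0.5% methylcellulose, 0.3% Tween-80 and 1% NMP. Plasma sampled at 1 and 2 h. Liver/plasma ratio determined at 2 h.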

[34] = Plasma concentration in rat at 4 mg/kg, po as cassette dosing measured at 2 hrs post dose; assay type: ADME, organism-based; set-up: dose 4 mg/kg, route oral; summary of the method: as §5
[35] = Ratio of drug up take in liver to plasma of rat at 4 mg/kg, po as cassette dosing measured at 2 hrs post dose; assay type: ADME, organism-based; set-up: dose 4 mg/kg, route oral; summary of the method: as §5
[36] = system: Cynomolgus monkey; experiment: Dose normalized Cmax in cynomolgous monkey at 10 mg/kg, po and 2 mg/kg, iv; assay type: ADME, organism-based, Macaca fascicularis; conditions: in vivo
Summary of the method: (§6)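 Cynomolgus monkeys fasted overnight, then given 10 mg/kg orally as a suspension in 0.5% methylcellulose, 0.3% Tween-80 and 1% NMP. IV bolus of 2 mg/kg in 70% PEG-400:30% water. Oral values normalized to 5 mg/kg. Plasma analysed by non-compartmental methods.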

[37] = system: Cynomolgus monkey; experiment: Dose normalized AUC in cynomolgous monkey at 10 mg/kg, po and 2 mg/kg, iv; assay type: ADME, organism-based, Macaca fascicularis; conditions: in vivo; summary of the method: as §6
[38] = system: Cynomolgus monkey; experiment: Dose normalized half life in cynomolgous monkey at 10 mg/kg, po and 2 mg/kg, iv; assay type: ADME, organism-based, Macaca fascicularis; conditions: in vivo; summary of the method: as §6
[39] = system: Cynomolgus monkey; experiment: Dose normalized volume of distribution at steady state in cynomolgous monkey at 10 mg/kg, po and 2 mg/kg, iv; assay type: ADME, organism-based, Macaca fascicularis; conditions: in vivo; summary of the method: as §6
[40] = Dose normalized bioavailability in cynomolgous monkey at 10 mg/kg, po and 2 mg/kg, iv; assay type: ADME, organism-based, Macaca fascicularis; conditions: cynomolgus monkey, in vivo, read-out: F/dose; summary of the method: as §6
[41] = Clearance in cynomolgous monkey at 2 mg/kg, iv; assay type: ADME, organism-based, Macaca fascicularis; set-up: dose 2 mg/kg, route intravenous; conditions: cynomolgus monkey, in vivo; summary of the method: as §3
[42] = system: Rattus norvegicus; experiment: Dose normalized Cmax in rat at 10 mg/kg, po; assay type: ADME, organism-based; set-up: dose 10 mg/kg, route oral; conditions: in vivo
Summary of the method: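 Rats dosed orally at 10 mg/kg as a suspension in 0.5% methylcellulose, 0.3% Tween-80 and 1% NMP. Plasma Cmax normalized to 5 mg/kg.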

[43] = Ratio of drug up take in liver to plasma of rat at 5 mg/kg, po measured at 6 hrs post dose; assay type: ADME, organism-based; set-up: dose 5 mg/kg, route oral
[44] = Half life in cynomolgous monkey liver microsomes at 2 uM; assay type: ADME, Macaca fascicularis; conditions: cynomolgus monkey; summary of the method: as §2

| Compound | EC50 [1] [nM] | half-life at 2 µM [2] [h] | Cmax [3] [µM] | Cmax [4] [µM] | AUC [5] [µM·h] | AUC [6] [µM·h] | half-life [8] [h] | bioavailability [12] [%] | bioavailability [14] [%] | Kp [15] | IC50 [16] [nM] | CC50 [17] [nM] | EC50 [18] [nM] | EC50 [19] [nM] | half-life at 2 µM [20] [h] | half-life at 2 µM [31] [h] | Papp A→B [32] [×10⁻⁶ cm/s] | concentration at 1 h [33] [µM] | concentration at 2 h [34] [µM] | further results |
| --- | --- | --- | --- | --- | --- | --- | --- | --- | --- | --- | --- | --- | --- | --- | --- | --- | --- | --- | --- | --- |
| CCOc1nc(NC(=O)C2(NC(=O)c3ccc4c(C5CCCC5)c(-c5ncc(Cl)cn5)n(C)c4c3)CCC2)ccc1/C=C/C(=O)O | 15 | 3.65 | 5.8 | 10 | 17 | 56 | 6.1 | 42 | 40 | 2.6 | 85 | 56000 | 14 | 27 | 1.85 | – | – | – | – | half-life [7]: 1.5 h; Vd [9]: 0.28 L/kg; Vd [10]: 0.28 L/kg; clearance [11]: 3.1 mL/min/kg; clearance [13]: 0.9 mL/min/kg; Cmax [21]: 5.9 µM; Kp at 8 h [22]: 2; logD [23]: > 5.9; clearance [24]: 1.5 mL/min/kg; AUC [25]: 8.9 µM·h; half-life at 2 µM [26]: 0.533 h; Cmax [27]: 2.6 µM; half-life [28]: 2 h; bioavailability [29]: 11%; Vd [30]: 0.06 L/kg |
| CCOc1nc(NC(=O)C2(NC(=O)c3ccc4c(C5CCCC5)c(-c5ncc(Cl)cn5)n(C)c4c3)CCC2)ncc1/C=C/C(=O)O | 40 | – | – | – | – | – | – | – | – | – | 63 | > 10000 | – | 89 | > 5 | 3.98 | 4.3 | 0.1 | 0.03 | – |
| CCOc1nc(NC(=O)C2(NC(=O)c3ccc4c(C5CCCC5)c(-c5ncc(Cl)cn5)n(C)c4c3)CCC2)cnc1/C=C/C(=O)O | 20 | – | – | – | – | – | – | – | – | – | 100 | > 10000 | – | 34 | > 5 | 2.43 | 13 | 2.1 | 0.9 | Kp at 2 h [35]: 5 |
| CCOc1cc(NC(=O)C2(NC(=O)c3ccc4c(C5CCCC5)c(-c5ncc(Cl)cn5)n(C)c4c3)CCC2)ccc1/C=C/C(=O)O | 13 | 2.92 | 3.2 | 4.1 | 9.6 | 38 | 4.5 | 19 | 29 | 5.5 | 84 | – | 11 | 29 | – | – | – | – | – | Cmax/dose [36]: 4.8 µM; AUC/dose [37]: 26 µM·h; t1/2/dose [38]: 3 h; Vdss/dose [39]: 0.6 L/kg; bioavailability [40]: 72%; clearance [41]: 3.6 mL/min/kg; Cmax/dose [42]: 3.2 µM; Kp at 6 h [43]: 5.5; half-life at 2 µM [44]: 1.6 h |
